Data set [1] addresses Serine/threonine-protein kinase 33 (Homo sapiens) (UniProt Q9BYT3). Put plainly: Binding affinity to wild-type human full length STK33 (M1 to L514 residues) expressed in bacterial expression system assessed as remaining unbound target protein level at 1000 nM by Kinomescan method relative to control. Put shortly: (§1)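 Profiled in a KINOMEscan binding panel with the inhibitor at a single concentration of 1 μM. Binding to each kinase was read out as percent of control, relative to a DMSO control. Strong binders were defined as those with a percent control value below 1.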

Data set [2] addresses SRSF protein kinase 2 (Homo sapiens) (UniProt P78362). Put plainly: Binding affinity to wild-type human full length SRPK2 (M1 to S686 residues) expressed in bacterial expression system assessed as remaining unbound target protein level at 1000 nM by Kinomescan method relative to control. Put shortly:
as §1

For another data set, the system named is MV4-11. The experiment in a line: Antitumor activity against human MV4-11 cells xenografted in nu/nu mouse assessed as tumor growth inhibition at 20 to 30 mg/kg, po administered via gavage for 21 days measured on day 21 post last dose. In kind it is functional, organism-based. The method in brief: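 Female nu/nu mice, five weeks old, implanted subcutaneously in the right flank with 5 million MV4-11 cells in PBS/Matrigel 1:1. Daily oral gavage in 0.5% methylcellulose/0.4% Tween80 started at tumor volume 200–400 mm³, 10, 20 or 30 mg/kg/day or vehicle, 5 mice per group. Tumor volume (W²×L)/2 and body weight measured daily; mean ± SEM.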

Data set [3] deals with Ephrin type-A receptor 7 (Homo sapiens) (UniProt Q15375). The experiment in a line: Binding affinity to wild-type human partial length EPHA7 (Y608 to S912 residues) expressed in bacterial expression system assessed as remaining unbound target protein level at 1000 nM by Kinomescan method relative to control. Put shortly: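 KINOMEscan binding panel of 468 kinases/mutants. Inhibitor was tested at a single concentration of 1 μM. Binding is reported as percent of control, defined relative to a DMSO control.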

Data set [4] concerns the target Mitogen-activated protein kinase kinase kinase kinase 3 (Homo sapiens) (UniProt Q8IVH8). Put plainly: Binding affinity to wild-type human partial length MAP4K3 (M1 to D301 residues) expressed in bacterial expression system assessed as remaining unbound target protein level at 1000 nM by Kinomescan method relative to control.
For data set [5], the target named is Receptor-type tyrosine-protein kinase FLT3 (Homo sapiens) (UniProt P36888). The experiment in a line: Binding affinity to wild-type human partial length FLT3 (V592 to Y969 residues) expressed in bacterial expression system assessed as remaining unbound target protein level at 1000 nM by Kinomescan method relative to control.
Sequence of Receptor-type tyrosine-protein kinase FLT3 (Homo sapiens) (P36888 whole entry, the tested form may be a part): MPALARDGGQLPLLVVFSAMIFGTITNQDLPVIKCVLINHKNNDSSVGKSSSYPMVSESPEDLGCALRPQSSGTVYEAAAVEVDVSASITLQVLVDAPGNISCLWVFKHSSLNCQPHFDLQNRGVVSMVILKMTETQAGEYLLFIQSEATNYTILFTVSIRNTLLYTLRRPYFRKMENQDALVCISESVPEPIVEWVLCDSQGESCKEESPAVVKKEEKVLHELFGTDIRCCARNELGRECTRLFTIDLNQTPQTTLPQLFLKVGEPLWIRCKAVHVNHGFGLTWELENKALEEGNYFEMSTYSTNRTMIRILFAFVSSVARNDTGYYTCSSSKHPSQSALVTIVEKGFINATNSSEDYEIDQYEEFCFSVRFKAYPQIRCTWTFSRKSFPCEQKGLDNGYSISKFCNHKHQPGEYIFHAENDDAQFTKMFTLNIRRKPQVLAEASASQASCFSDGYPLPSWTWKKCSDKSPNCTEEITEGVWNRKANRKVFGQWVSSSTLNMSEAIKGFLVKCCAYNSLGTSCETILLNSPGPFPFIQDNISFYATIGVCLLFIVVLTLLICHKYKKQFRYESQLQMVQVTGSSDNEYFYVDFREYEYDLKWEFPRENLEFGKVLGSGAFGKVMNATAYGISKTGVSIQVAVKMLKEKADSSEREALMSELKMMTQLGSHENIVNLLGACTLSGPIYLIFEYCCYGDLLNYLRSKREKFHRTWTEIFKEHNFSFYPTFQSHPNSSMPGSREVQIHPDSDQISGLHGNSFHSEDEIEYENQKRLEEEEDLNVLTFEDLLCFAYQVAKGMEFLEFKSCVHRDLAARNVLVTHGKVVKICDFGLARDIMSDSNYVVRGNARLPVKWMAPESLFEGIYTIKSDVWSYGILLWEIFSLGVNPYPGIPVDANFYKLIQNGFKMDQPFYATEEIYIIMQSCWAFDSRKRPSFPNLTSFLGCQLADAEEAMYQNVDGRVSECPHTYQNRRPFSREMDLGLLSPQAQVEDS
Data set [6] concerns the target Serine/threonine-protein kinase ULK2 (Homo sapiens) (UniProt Q8IYT8). The experiment in a line: Binding affinity to wild-type human partial length ULK2 (M1 to S301 residues) expressed in mammalian expression system assessed as remaining unbound target protein level at 1000 nM by Kinomescan method relative to control.
Data set [7] addresses Atypical kinase COQ8B, mitochondrial (Homo sapiens) (UniProt Q96D53). The experiment in a line: Binding affinity to wild-type human full length ADCK4 (M1 to S544 residues) expressed in bacterial expression system assessed as remaining unbound target protein level at 1000 nM by Kinomescan method relative to control. Put shortly:
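Single-point competition binding screen across a panel of 468 kinases and mutants, with the inhibitor at 1 μM. Binding is read out as percent of a DMSO control, and targets below 1 percent control were classed as strong binders.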

Data set [8] in a line: AUC (0 to infinity) in mouse at 3 mg/kg, iv by LC-MS/MS analysis. The data set is classed as ADME, organism-based. Details: dose 3 mg/kg, route intravenous, time infinity. Conditions: in vivo. The method in brief: (§2)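 Non-compartmental PK. Male SD rats 190-210 g, mice and beagle dogs acclimatized one week, fasted 12 h with water, split into iv and po groups (mice 48, rats 6, dogs 6). iv 3/3/2 mg/kg (mice/rats/dogs); po 10/20/10 mg/kg; vehicle DMSO in 5% glucose water. Blood at 2 or 5 to 720 min; plasma protein-precipitated with methanol, caffeine internal standard, LC-MS/MS.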

For data set [9], the system named is Epidermal growth factor receptor (Homo sapiens), P00533 [UNDEFINED MUTATION]. Put plainly: Binding affinity to human partial length EGFR L747-S752del/P753S mutant expressed in bacterial expression system assessed as remaining unbound target protein level at 1000 nM by Kinomescan method relative to control. The method in brief:
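KINOMEscan competition-binding profiling across the panel of 468 kinases and mutants, with inhibitor tested at 1 μM. Binding is expressed as percent of control, with DMSO as the reference control.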

Data set [10] deals with Serine/threonine-protein kinase Nek2 (Homo sapiens) (UniProt P51955). Put plainly: Binding affinity to wild-type human partial length NEK2 (M1 to K309 residues) expressed in bacterial expression system assessed as remaining unbound target protein level at 1000 nM by Kinomescan method relative to control.
Sequence of Serine/threonine-protein kinase Nek2 (Homo sapiens) (P51955 whole entry, the tested form may be a part): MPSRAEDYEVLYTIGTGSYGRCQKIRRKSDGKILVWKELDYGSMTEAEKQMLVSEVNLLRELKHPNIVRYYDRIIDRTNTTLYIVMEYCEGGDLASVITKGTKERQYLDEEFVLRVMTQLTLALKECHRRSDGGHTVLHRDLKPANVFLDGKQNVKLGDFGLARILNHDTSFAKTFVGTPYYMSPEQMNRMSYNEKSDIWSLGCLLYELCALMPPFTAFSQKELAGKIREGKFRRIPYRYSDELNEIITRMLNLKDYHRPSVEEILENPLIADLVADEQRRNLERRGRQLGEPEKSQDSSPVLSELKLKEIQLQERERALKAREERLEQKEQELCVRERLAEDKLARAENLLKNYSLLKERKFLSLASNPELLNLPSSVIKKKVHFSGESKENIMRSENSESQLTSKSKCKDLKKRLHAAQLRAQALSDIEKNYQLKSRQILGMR
Data set [11] addresses Death-associated protein kinase 2 (Homo sapiens) (UniProt Q9UIK4). The experiment in a line: Binding affinity to wild-type human full length DAPK2 (M1 to S370 residues) expressed in bacterial expression system assessed as remaining unbound target protein level at 1000 nM by Kinomescan method relative to control. The method in brief: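 KINOMEscan competition binding profile across a panel of 468 kinases and mutants, with the inhibitor tested at a single concentration of 1 μM. Binding is reported as percent of control, meaning signal relative to a DMSO control.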

For data set [12], the target named is Receptor-interacting serine/threonine-protein kinase 4 (Homo sapiens) (UniProt P57078). Put plainly: Binding affinity to wild-type human partial length RIPK4 (M1 to V303 residues) expressed in mammalian expression system assessed as remaining unbound target protein level at 1000 nM by Kinomescan method relative to control.
Sequence of Receptor-interacting serine/threonine-protein kinase 4 (Homo sapiens) (P57078 whole entry, the tested form may be a part): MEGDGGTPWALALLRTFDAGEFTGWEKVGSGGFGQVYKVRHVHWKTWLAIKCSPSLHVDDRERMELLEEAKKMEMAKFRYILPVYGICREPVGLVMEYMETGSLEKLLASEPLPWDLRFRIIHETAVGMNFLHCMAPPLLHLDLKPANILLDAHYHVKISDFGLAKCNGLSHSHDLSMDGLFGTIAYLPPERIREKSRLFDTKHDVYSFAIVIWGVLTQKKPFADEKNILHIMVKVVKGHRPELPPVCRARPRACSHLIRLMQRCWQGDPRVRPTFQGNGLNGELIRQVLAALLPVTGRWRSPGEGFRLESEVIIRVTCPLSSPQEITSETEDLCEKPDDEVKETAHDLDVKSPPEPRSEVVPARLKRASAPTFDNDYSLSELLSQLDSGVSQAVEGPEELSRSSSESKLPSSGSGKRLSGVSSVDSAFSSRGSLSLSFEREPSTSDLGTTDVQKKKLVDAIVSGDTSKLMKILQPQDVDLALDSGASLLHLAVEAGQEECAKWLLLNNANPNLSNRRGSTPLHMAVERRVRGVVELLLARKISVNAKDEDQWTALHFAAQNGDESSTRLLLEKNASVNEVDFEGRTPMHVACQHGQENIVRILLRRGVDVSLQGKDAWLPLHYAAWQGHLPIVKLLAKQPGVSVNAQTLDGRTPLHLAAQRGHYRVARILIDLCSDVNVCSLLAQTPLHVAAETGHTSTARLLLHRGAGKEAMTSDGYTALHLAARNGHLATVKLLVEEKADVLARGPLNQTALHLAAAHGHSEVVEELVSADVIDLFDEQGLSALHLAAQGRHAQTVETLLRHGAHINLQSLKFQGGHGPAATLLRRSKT
Data set [13] can be described thus: MRT (0 to infinity) in mouse at 3 mg/kg, iv by LC-MS/MS analysis. The data set is classed as ADME, organism-based. Conditions: in vivo.
Data set [14] in a line: MRT (0 to t) in beagle dog at 2 mg/kg, iv by LC-MS/MS analysis. The data set is classed as ADME, organism-based, Canis lupus familiaris. Conditions: in vivo.
Data set [15] can be described thus: Tmax in beagle dog at 2 mg/kg, iv by LC-MS/MS analysis. The data set is classed as ADME, organism-based, Canis lupus familiaris. Conditions: in vivo.
The nature of data set [16]: Cmax in beagle dog at 2 mg/kg, iv by LC-MS/MS analysis. Conditions: in vivo. Further details: dose 2 mg/kg, route intravenous. The data set is classed as ADME, organism-based, Canis lupus familiaris.
Data set [17] can be described thus: AUC (0 to infinity) in Sprague-Dawley rat at 3 mg/kg, iv by LC-MS/MS analysis. In kind it is ADME, organism-based. Further details: dose 3 mg/kg, time infinity, route intravenous. Conditions: in vivo. Put shortly: as §2
The target of data set [18] is Cyclin-dependent kinase 11A (Homo sapiens) (UniProt Q9UQ88). Put plainly: Binding affinity to wild-type human partial length CDC2L2 (D391 to K730 residues) expressed in bacterial expression system assessed as remaining unbound target protein level at 1000 nM by Kinomescan method relative to control. The method in brief: as §1
Sequence of Cyclin-dependent kinase 11A (Homo sapiens) (Q9UQ88 whole entry, the tested form may be a part): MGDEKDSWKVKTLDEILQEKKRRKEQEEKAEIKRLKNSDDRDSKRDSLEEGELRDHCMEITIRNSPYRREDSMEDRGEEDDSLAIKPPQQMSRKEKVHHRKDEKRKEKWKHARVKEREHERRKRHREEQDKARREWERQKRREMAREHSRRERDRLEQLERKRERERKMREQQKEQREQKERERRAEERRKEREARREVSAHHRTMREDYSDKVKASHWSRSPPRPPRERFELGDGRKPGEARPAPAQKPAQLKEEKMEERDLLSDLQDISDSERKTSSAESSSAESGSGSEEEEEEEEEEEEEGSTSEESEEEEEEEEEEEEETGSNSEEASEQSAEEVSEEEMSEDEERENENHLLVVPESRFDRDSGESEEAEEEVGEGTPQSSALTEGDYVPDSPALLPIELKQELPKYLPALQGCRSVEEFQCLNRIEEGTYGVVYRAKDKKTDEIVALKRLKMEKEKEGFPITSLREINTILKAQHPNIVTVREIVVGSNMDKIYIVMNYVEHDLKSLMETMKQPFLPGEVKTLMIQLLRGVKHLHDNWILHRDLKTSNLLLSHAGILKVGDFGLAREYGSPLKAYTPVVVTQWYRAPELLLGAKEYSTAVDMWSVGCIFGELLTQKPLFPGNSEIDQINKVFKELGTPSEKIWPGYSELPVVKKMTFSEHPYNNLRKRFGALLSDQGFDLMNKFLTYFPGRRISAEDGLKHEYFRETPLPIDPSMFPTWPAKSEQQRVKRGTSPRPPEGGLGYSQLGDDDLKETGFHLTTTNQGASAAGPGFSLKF
A short description of data set [19]: Clearance in Sprague-Dawley rat at 3 mg/kg, iv by LC-MS/MS analysis. The data set is classed as ADME, organism-based. To be noted: in vivo.
The subject of the next data set is A-375. Put plainly: Antiproliferative activity against human A375 cells after 72 hrs by Celltiter-Glo assay. The data set is classed as functional. To be noted: A-375, 72 h. The method in brief: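 Cells seeded at 3000/well in 96-well plates, exposed to serially diluted compound for 72 h at 37 °C, 5% CO2. Viability read by CellTiter-Glo luminescence and normalized to DMSO control. GI50 derived from curve fit, mean of three independent measurements. Culture media: DMEM/10% FBS for adherent lines; IMDM for MV4-11 and MEC-1/2; RPMI 1640 for suspension lines and CHL.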

Calls of active or inactive are those of the source.

Sequence of Serine/threonine-protein kinase 33 (Homo sapiens) (Q9BYT3 whole entry, looked up, the tested form may be a part): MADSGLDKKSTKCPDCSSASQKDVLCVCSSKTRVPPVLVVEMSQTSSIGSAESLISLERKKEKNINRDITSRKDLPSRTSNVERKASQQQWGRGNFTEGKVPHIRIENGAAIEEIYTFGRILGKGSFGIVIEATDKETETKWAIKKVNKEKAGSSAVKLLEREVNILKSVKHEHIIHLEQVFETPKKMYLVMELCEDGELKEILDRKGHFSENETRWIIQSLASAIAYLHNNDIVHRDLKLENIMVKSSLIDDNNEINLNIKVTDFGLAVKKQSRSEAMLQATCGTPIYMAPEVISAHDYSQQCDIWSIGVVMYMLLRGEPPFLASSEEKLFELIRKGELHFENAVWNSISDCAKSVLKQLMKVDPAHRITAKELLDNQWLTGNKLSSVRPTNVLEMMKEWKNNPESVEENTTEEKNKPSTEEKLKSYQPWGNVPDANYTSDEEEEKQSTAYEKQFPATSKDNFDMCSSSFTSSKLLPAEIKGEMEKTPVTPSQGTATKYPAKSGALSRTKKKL
Sequence of Epidermal growth factor receptor (Homo sapiens), P00533 [UNDEFINED MUTATION] (P00533 whole entry, looked up, stated change not applied): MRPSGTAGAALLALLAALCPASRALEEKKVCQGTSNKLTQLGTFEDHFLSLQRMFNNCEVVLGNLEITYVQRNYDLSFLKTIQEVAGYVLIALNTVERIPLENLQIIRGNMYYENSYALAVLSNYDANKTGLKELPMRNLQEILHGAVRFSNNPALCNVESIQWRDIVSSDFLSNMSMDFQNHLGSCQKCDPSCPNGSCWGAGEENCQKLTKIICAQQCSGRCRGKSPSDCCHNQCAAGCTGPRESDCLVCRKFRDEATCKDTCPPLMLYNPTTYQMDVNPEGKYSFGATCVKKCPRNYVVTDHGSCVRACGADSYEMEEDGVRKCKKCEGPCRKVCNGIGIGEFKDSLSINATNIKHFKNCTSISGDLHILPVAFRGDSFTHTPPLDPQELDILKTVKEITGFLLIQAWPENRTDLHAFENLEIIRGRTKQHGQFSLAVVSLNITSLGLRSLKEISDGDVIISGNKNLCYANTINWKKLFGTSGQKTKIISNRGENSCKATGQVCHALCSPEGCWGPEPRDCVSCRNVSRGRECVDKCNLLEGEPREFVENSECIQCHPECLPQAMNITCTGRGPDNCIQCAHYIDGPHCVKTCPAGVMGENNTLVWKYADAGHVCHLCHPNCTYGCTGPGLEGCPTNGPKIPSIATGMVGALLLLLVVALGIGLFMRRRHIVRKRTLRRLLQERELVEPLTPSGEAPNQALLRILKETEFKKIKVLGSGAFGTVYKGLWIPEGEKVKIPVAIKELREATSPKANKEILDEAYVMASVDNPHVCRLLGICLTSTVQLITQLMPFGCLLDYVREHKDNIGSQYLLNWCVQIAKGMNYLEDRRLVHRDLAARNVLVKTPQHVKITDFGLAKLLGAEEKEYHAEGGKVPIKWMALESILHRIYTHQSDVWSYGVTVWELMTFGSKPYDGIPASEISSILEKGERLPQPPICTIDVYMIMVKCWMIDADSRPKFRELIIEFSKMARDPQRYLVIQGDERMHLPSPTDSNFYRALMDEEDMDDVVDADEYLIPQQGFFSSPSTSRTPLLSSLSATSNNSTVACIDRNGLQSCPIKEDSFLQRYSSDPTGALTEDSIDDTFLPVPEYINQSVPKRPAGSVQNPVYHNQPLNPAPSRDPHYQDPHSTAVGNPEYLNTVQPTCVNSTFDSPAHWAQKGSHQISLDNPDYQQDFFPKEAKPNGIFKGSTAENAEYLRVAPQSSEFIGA

With `COCCN[C@H]1CC[C@H](Nc2cc(-c3csc(NCC4(C#N)CCOCC4)n3)c(Cl)cn2)CC1`, the Activity amounted to 78% in [1]; 100% in data set [2]; 94% in data set [3]; 100% in data set [4]; 89% in [5]; 100% in data set [6]. The Activity was 65% in data set [7]; 79% in data set [9]; 100% in [10]; 95% in data set [11]; 100% in [12]; 90% in data set [18]. Moreover, the TGI result in the data set on MV4-11 was “Active”. For the same compound, the AUC(0-inf) in [8] is 408 ng·h/mL; in data set [17], 662 ng·h/mL. The compound also came in with an MRT inf in [13] of 1.58 h. The MRT last in data set [14] was found to be 9.36 h. Also, in data set [15], the time of peak concentration (Tmax) is 1.2 min. The peak level in data set [16] (Cmax) was 414 ng/mL. Also, in data set [19], the clearance is 75.8 mL/min/kg. In the data set with A-375, the GI50 worked out at 44 nM.

The values are drawn from ChEMBL document CHEMBL4261600 (Eur J Med Chem, 2018).
